ChEMBL document CHEMBL1127395, “Synthesis and antimicrobial activity of novel 3-[(aminopyrimidiniumyl)thio]methyl cephalosporins” (1994)
≈ marks a conversion by molar mass, not a printed value.

Tests used:
[1] = tested on: Serratia marcescens; assay: In vitro minimum inhibitory concentration for Serratia marcescens (ATCC-27117) by agar dilution method; type: functional; conditions: Serratia marcescens; read-out: MIC
Outline: (§1)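 Two-fold serial dilutions of each compound dispersed in Mueller-Hinton agar; plates spot-inoculated with 2 μL of standard test strain at 10^7 CFU/mL, incubated 37 °C for 20 h; MIC read as lowest concentration inhibiting growth.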

[2] = tested on: Salmonella typhimurium; assay: In vitro minimum inhibitory concentration for Salmonella Typhimurium (ATCC-14028) by agar dilution method; type: functional, Salmonella enterica subsp. enterica serovar Typhimurium; conditions: Salmonella enterica; read-out: MIC; outline: as §1
[3] = tested on: Klebsiella aerogenes; assay: In vitro minimum inhibitory concentration for Enterobacter aerogenes (ATCC-29751) by agar dilution method; type: functional; conditions: Klebsiella aerogenes; read-out: MIC; outline: as §1
[4] = tested on: Pseudomonas aeruginosa; assay: In vitro minimum inhibitory concentration for Pseudomonas aeruginosa (ATCC 10145) by agar dilution method; type: functional; outline: as §1
[5] = tested on: Escherichia coli; assay: In vitro minimum inhibitory concentration for Escherichia coli (ATCC-10536) by agar dilution method; type: functional; conditions: Escherichia coli; read-out: MIC; outline: as §1
[6] = tested on: Proteus vulgaris; assay: In vitro minimum inhibitory concentration for Proteus vulgaris (ATCC-6059) by agar dilution method; type: functional; conditions: Proteus vulgaris; read-out: MIC; outline: as §1
[7] = tested on: Staphylococcus epidermidis; assay: In vitro minimum inhibitory concentration for Staphylococcus epidermidis (ATCC-12228) by agar dilution method; type: functional; conditions: Staphylococcus epidermidis; read-out: MIC; outline: as §1
[8] = tested on: Enterobacter cloacae; assay: In vitro minimum inhibitory concentration for Enterobacter cloacae (ATCC-27508) by agar dilution method; type: functional; conditions: Enterobacter cloacae; read-out: MIC; outline: as §1
[9] = tested on: Staphylococcus aureus; assay: In vitro minimum inhibitory concentration for Staphylococcus aureus (ATCC 6538p) by agar dilution method; type: functional; conditions: Staphylococcus aureus, ATCC 6538p; read-out: MIC; outline: as §1
[10] = tested on: Pseudomonas aeruginosa; assay: In vitro minimum inhibitory concentration for Pseudomonas aeruginosa (ATCC-27853) by agar dilution method; type: functional; conditions: Pseudomonas aeruginosa; read-out: MIC; outline: as §1
[11] = tested on: Klebsiella pneumoniae; assay: In vitro minimum inhibitory concentration for Klebsiella pneumoniae (ATCC-10031) by agar dilution method; type: functional; conditions: Klebsiella pneumoniae; read-out: MIC
[12] = tested on: Citrobacter freundii; assay: In vitro minimum inhibitory concentration for Citrobacter freundii (ATCC-8090) by agar dilution method; type: functional; conditions: Citrobacter freundii; read-out: MIC; outline: as §1

SMILES	MIC [1]	MIC [2]	MIC [3]	MIC [4]	MIC [5]	MIC [6]	MIC [7]	MIC [8]	MIC [9]	MIC [10]	MIC [11]	MIC [12]
Cc1cccc(C)c1-[n+]1c(N)cc(N)nc1SCC1=C(C(=O)[O-])N2C(=O)C(NC(=O)/C(=N\OC(C)(C)C(=O)O)c3cnc(N)s3)C2SC1 (stereo unspecified)	2 µg/mL (≈ 2.8 µM)	2 µg/mL (≈ 2.8 µM)	2 µg/mL (≈ 2.8 µM)	8 µg/mL (≈ 11.2 µM)	0.5 µg/mL (≈ 0.7 µM)	0.5 µg/mL (≈ 0.7 µM)	2 µg/mL (≈ 2.8 µM)	0.25 µg/mL (≈ 0.35 µM)	4 µg/mL (≈ 5.6 µM)	4 µg/mL (≈ 5.6 µM)	0.25 µg/mL (≈ 0.35 µM)	1 µg/mL (≈ 1.4 µM)
CC(C)(O/N=C(\C(=O)NC1C(=O)N2C(C(=O)O)=C(CSc3nccc(N)n3)CSC12)c1cnc(N)s1)C(=O)O (stereo unspecified)	1 µg/mL (≈ 1.68 µM)	1 µg/mL (≈ 1.68 µM)	8 µg/mL (≈ 13.5 µM)	16 µg/mL (≈ 26.9 µM)	1 µg/mL (≈ 1.68 µM)	0.063 µg/mL (≈ 0.106 µM)	16 µg/mL (≈ 26.9 µM)	0.5 µg/mL (≈ 0.841 µM)	32 µg/mL (≈ 53.8 µM)	8 µg/mL (≈ 13.5 µM)	0.5 µg/mL (≈ 0.841 µM)	1 µg/mL (≈ 1.68 µM)
Cn1cn[n+]2c(SCC3=C(C(=O)[O-])N4C(=O)C(NC(=O)/C(=N\OC(C)(C)C(=O)O)c5cnc(N)s5)C4SC3)nc(N)cc12 (stereo unspecified)	0.25 µg/mL (≈ 0.385 µM)	0.25 µg/mL (≈ 0.385 µM)	1 µg/mL (≈ 1.54 µM)	4 µg/mL (≈ 6.17 µM)	0.06 µg/mL (≈ 0.0925 µM)	0.06 µg/mL (≈ 0.0925 µM)	1 µg/mL (≈ 1.54 µM)	0.02 µg/mL (≈ 0.0308 µM)	8 µg/mL (≈ 12.3 µM)	2 µg/mL (≈ 3.08 µM)	0.06 µg/mL (≈ 0.0925 µM)	0.13 µg/mL (≈ 0.2 µM)
CNc1cc2n(C)cc[n+]2c(SCC2=C(C(=O)[O-])N3C(=O)C(NC(=O)/C(=N\OC(C)(C)C(=O)O)c4cnc(N)s4)C3SC2)n1 (stereo unspecified)	0.5 µg/mL (≈ 0.756 µM)	0.5 µg/mL (≈ 0.756 µM)	4 µg/mL (≈ 6.04 µM)	8 µg/mL (≈ 12.1 µM)	0.13 µg/mL (≈ 0.196 µM)	0.13 µg/mL (≈ 0.196 µM)	4 µg/mL (≈ 6.04 µM)	0.03 µg/mL (≈ 0.0453 µM)	8 µg/mL (≈ 12.1 µM)	4 µg/mL (≈ 6.04 µM)	0.25 µg/mL (≈ 0.378 µM)	0.13 µg/mL (≈ 0.196 µM)
CC(C)(O/N=C(\C(=O)NC1C(=O)N2C(C(=O)[O-])=C(CSc3nc(N)cc(N)[n+]3-c3ccc(Cl)cc3)CSC12)c1cnc(N)s1)C(=O)O (stereo unspecified)	1 µg/mL (≈ 1.39 µM)	0.5 µg/mL (≈ 0.694 µM)	1 µg/mL (≈ 1.39 µM)	4 µg/mL (≈ 5.55 µM)	0.25 µg/mL (≈ 0.347 µM)	0.25 µg/mL (≈ 0.347 µM)	2 µg/mL (≈ 2.78 µM)	0.13 µg/mL (≈ 0.181 µM)	4 µg/mL (≈ 5.55 µM)	2 µg/mL (≈ 2.78 µM)	0.13 µg/mL (≈ 0.181 µM)	0.25 µg/mL (≈ 0.347 µM)
C[n+]1cccnc1SCC1=C(C(=O)[O-])N2C(=O)C(NC(=O)/C(=N\OC(C)(C)C(=O)O)c3cnc(N)s3)C2SC1 (stereo unspecified)	2 µg/mL (≈ 3.37 µM)	1 µg/mL (≈ 1.68 µM)	16 µg/mL (≈ 27 µM)	8 µg/mL (≈ 13.5 µM)	1 µg/mL (≈ 1.68 µM)	0.13 µg/mL (≈ 0.219 µM)	64 µg/mL (≈ 108 µM)	0.25 µg/mL (≈ 0.421 µM)	128 µg/mL (≈ 216 µM)	8 µg/mL (≈ 13.5 µM)	0.5 µg/mL (≈ 0.842 µM)	8 µg/mL (≈ 13.5 µM)
C/C=C/[n+]1c(N)cc(N)nc1SCC1=C(C(=O)[O-])N2C(=O)C(NC(=O)/C(=N\OC(C)(C)C(=O)O)c3cnc(N)s3)C2SC1 (stereo unspecified)	0.13 µg/mL (≈ 0.2 µM)	0.25 µg/mL (≈ 0.385 µM)	2 µg/mL (≈ 3.08 µM)	2 µg/mL (≈ 3.08 µM)	0.13 µg/mL (≈ 0.2 µM)	0.06 µg/mL (≈ 0.0923 µM)	2 µg/mL (≈ 3.08 µM)	0.03 µg/mL (≈ 0.0462 µM)	4 µg/mL (≈ 6.16 µM)	2 µg/mL (≈ 3.08 µM)	0.06 µg/mL (≈ 0.0923 µM)	0.13 µg/mL (≈ 0.2 µM)
CC(C)(O/N=C(\C(=O)NC1C(=O)N2C(C(=O)[O-])=C(CSc3nc(N)cc(N)[n+]3-c3ccc(O)cc3)CSC12)c1cnc(N)s1)C(=O)O (stereo unspecified)	0.5 µg/mL (≈ 0.712 µM)	0.5 µg/mL (≈ 0.712 µM)	2 µg/mL (≈ 2.85 µM)	2 µg/mL (≈ 2.85 µM)	0.25 µg/mL (≈ 0.356 µM)	0.13 µg/mL (≈ 0.185 µM)	2 µg/mL (≈ 2.85 µM)	0.06 µg/mL (≈ 0.0855 µM)	4 µg/mL (≈ 5.7 µM)	1 µg/mL (≈ 1.42 µM)	0.13 µg/mL (≈ 0.185 µM)	0.25 µg/mL (≈ 0.356 µM)
